Consider 1 molecule from ChEMBL document CHEMBL2311478, “Macrolactonolides: a novel class of anti-inflammatory compounds” (Bioorg Med Chem, 2013).

≈ marks a conversion by molar mass, not a printed value.

Common to all, as to assay type: functional
For experiment [1], the system named is Streptococcus pneumoniae. Nature of the experiment: Antibacterial activity against efflux mediated macrolide-resistant Streptococcus pneumoniae Ci137 by broth microdilution method. In short, it runs like this:
(§1)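 MICs by CLSI broth microdilution with double dilutions, except that Streptococcus medium used 5% horse serum in place of lysed blood. Bacteria were pre-grown on Columbia agar with 5% sheep blood (streptococci) or Mueller–Hinton agar (staphylococci).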
For orientation: Broth dilution looks for growth in wells or tubes with falling amounts of substance.

Experiment [2] concerns Streptococcus pyogenes. Nature of the experiment: Antibacterial activity against efflux mediated macrolide-resistant Streptococcus pyogenes Finland 2 by broth microdilution method. An outline of the steps:
as §1

Experiment [3] concerns Moraxella catarrhalis. Nature of the experiment: Antibacterial activity against Moraxella catarrhalis ATCC 23246 by broth microdilution method. An outline of the steps:
(§2)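 CLSI broth microdilution with double dilutions in 96-well plates. For streptococci, 5% horse serum replaced lysed blood in the medium. Inocula were grown on Columbia agar with 5% sheep blood for streptococci, Mueller–Hinton chocolate agar for H. influenzae, and Mueller–Hinton agar for staphylococci. Read-out is MIC in mg/L.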

For experiment [4], the system named is Haemophilus influenzae. In words: Antibacterial activity against Haemophilus influenzae ATTC 49247 by broth microdilution method. In short, it runs like this: as §2
Experiment [5] relates to Streptococcus pneumoniae. In words: Antibacterial activity against inducible-resistant to macrolide, licosamide and streptogramin Streptococcus pneumoniae 134 GR-M by broth microdilution method. An outline of the steps:
as §1

For experiment [6], the system named is Escherichia coli. In words: Antibacterial activity against Escherichia coli ATCC 25922 by broth microdilution method. In short, it runs like this: as §2
The subject of experiment [7] is Streptococcus pneumoniae. Nature of the experiment: Antibacterial activity against erythromycin susceptible Streptococcus pneumoniae SP 030 by broth microdilution method. In short, it runs like this:
as §2

Experiment [8] concerns Staphylococcus aureus. In words: Antibacterial activity against inducible-resistant to macrolide, licosamide and streptogramin Staphylococcus aureus 90265/97 by broth microdilution method. An outline of the steps: as §1
The subject of experiment [9] is Streptococcus pyogenes. Nature of the experiment: Antibacterial activity against inducible-resistant to macrolide, licosamide and streptogramin Streptococcus pyogenes Finland 11 by broth microdilution method. In short, it runs like this: as §1
Experiment [10] concerns Staphylococcus aureus. Nature of the experiment: Antibacterial activity against efflux mediated macrolide-resistant Staphylococcus aureus PK1 by broth microdilution method. An outline of the steps:
as §1

In experiment [11] the test system is Streptococcus pyogenes. Nature of the experiment: Antibacterial activity against erythromycin susceptible Streptococcus pyogenes 3565 by broth microdilution method. In short, it runs like this:
as §2

For experiment [12], the system named is Streptococcus pyogenes. Nature of the experiment: Antibacterial activity against constitutive-resistant to macrolide, licosamide and streptogramin Streptococcus pyogenes 166 GR-Micro by broth microdilution method. An outline of the steps: as §1
The subject of experiment [13] is Staphylococcus aureus. Nature of the experiment: Antibacterial activity against Staphylococcus aureus ATCC 13709 by broth microdilution method. In short, it runs like this:
as §2

Experiment [14] has as its system Streptococcus pneumoniae. Nature of the experiment: Antibacterial activity against constitutive-resistant to macrolide, licosamide and streptogramin Streptococcus pneumoniae 58 Spain by broth microdilution method. In short, it runs like this: as §1
Experiment [15] concerns Enterococcus faecalis. Nature of the experiment: Antibacterial activity against Enterococcus faecalis ATCC 29213 by broth microdilution method. An outline of the steps: as §2
In experiment [16] the test system is Staphylococcus aureus. In words: Antibacterial activity against constitutive-resistant to macrolide, licosamide and streptogramin Staphylococcus aureus PK2 by broth microdilution method. In short, it runs like this: as §1

In the case of `CC[C@H]1OC(=O)[C@H](C)[C@@H](O[C@H]2C[C@@](C)(OC)[C@@H](O)[C@H](C)O2)[C@H](C)[C@@H](O[C@@H]2O[C@H](C)C[C@H](N(C)C)[C@H]2O)[C@](C)(O)C[C@@H](C)CN(C)[C@H](C)[C@@H](O)[C@]1(C)O` [AZITHROMYCIN], the MIC was 8 µg/mL (≈ 10.7 µM) in [1]; 8 µg/mL (≈ 10.7 µM) in experiment [2]; not above 0.125 µg/mL in [3]; 1 µg/mL (≈ 1.34 µM) in experiment [4]; more than 64 µg/mL in experiment [5]; 2 µg/mL (≈ 2.67 µM) in [6]. The MIC was not above 0.125 µg/mL in experiment [7]; more than 64 µg/mL in [8]; 16 µg/mL (≈ 21.4 µM) in experiment [9]; more than 64 µg/mL in experiment [10]; not above 0.125 µg/mL in experiment [11]; more than 64 µg/mL in [12]. For the same molecule, the MIC was 0.5 µg/mL (≈ 0.668 µM) in experiment [13], more than 64 µg/mL in experiment [14], 4 µg/mL (≈ 5.34 µM) in [15] and more than 64 µg/mL in experiment [16].
